Test results from ChEMBL document CHEMBL5143669, “Stapled peptides as scaffolds for developing radiotracers for intracellular targets: Preliminary evaluation of a radioiodinated MDM2-binding stapled peptide in the SJSA-1 osteosarcoma model” (Bioorg Med Chem Lett, 2022).
One block for each molecule: values may come before it.

Assays:
[1] = Lipophilicity, logD of the compound using n-octanol and phosphate-buffered saline at pH 7.4 by the shake flask method; assay type: physicochemical
Outline: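 Shake-flask partition of the 125I-labeled peptide between n-octanol and PBS pH 7.4; logD from n = 4.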

[2] = Metabolic stability in athymic mouse plasma assessed as intact labeled peptide level at 3.7 MBq, iv after 2 hrs by RP-HPLC; assay type: ADME, organism-based
Outline: (§1)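 Tumor-free athymic mice were given 131I-labeled peptide via tail vein. Plasma was collected at 2 and 4 h (n = 2 per time) and analysed by RP-HPLC on an RP-18 column with an ethanol/0.05 M sodium acetate pH 5.5 gradient at 1 mL/min; intact fraction taken as percentage of plasma radioactivity.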

[3] = Metabolic stability in athymic mouse plasma assessed as intact labeled peptide level at 3.7 MBq, iv after 4 hrs by RP-HPLC; assay type: ADME, organism-based; outline: as §1
[4] = target: T1, E3 ubiquitin-protein ligase Mdm2 (Homo sapiens, UniProt Q00987); experiment: Binding affinity to MDM2 (unknown origin)
[5] = target: T1, E3 ubiquitin-protein ligase Mdm2; experiment: Binding affinity to recombinant human MDM2 by using 5-FAM-PMDM6 by fluorescence polarization based assay

T1 sequence (Q00987 whole entry): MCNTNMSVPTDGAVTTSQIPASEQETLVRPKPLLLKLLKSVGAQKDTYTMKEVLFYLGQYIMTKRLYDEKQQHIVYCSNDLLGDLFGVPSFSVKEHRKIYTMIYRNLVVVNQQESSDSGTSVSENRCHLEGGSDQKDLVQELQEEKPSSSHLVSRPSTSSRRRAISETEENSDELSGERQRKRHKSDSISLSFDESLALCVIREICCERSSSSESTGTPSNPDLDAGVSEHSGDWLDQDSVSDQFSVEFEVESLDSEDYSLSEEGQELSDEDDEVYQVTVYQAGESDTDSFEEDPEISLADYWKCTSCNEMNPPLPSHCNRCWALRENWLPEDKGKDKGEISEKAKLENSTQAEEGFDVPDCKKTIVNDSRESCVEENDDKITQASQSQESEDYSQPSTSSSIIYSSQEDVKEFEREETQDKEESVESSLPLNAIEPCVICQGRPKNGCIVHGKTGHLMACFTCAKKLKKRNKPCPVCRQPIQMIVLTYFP

- logD [1]: 1.45
SMILES: CC(=O)NC(CCCCNC(=O)c1cccc(I)c1)C(=O)NCCCCCC(=O)N[C@H](C(=O)N[C@@H](CO)C(=O)N[C@@H](Cc1ccccc1)C(=O)N[C@@]1(C)CCCCCC/C=C/CCC[C@@](C)(C(=O)N[C@@H](CCC(=O)O)C(=O)N[C@@H](CC(N)=O)C(=O)N[C@@H](Cc2ccccc2)C(N)=O)NC(=O)[C@H](CC(C)C)NC(=O)[C@H](CC(C)C)NC(=O)[C@H](C)NC(=O)[C@H](Cc2c[nH]c3ccccc23)NC(=O)[C@H](Cc2ccc(O)cc2)NC(=O)[C@H](CCC(=O)O)NC1=O)[C@@H](C)O (stereo not given in full)

- Stability [2]: 68%
- Stability [3]: 80%
SMILES: CC(=O)NC(CCCCNC(=O)c1cccc([131I])c1)C(=O)NCCCCCC(=O)N[C@H](C(=O)N[C@@H](CO)C(=O)N[C@@H](Cc1ccccc1)C(=O)N[C@@]1(C)CCCCCC/C=C/CCC[C@@](C)(C(=O)N[C@@H](CCC(=O)O)C(=O)N[C@@H](CC(N)=O)C(=O)N[C@@H](Cc2ccccc2)C(N)=O)NC(=O)[C@H](CC(C)C)NC(=O)[C@H](CC(C)C)NC(=O)[C@H](C)NC(=O)[C@H](Cc2c[nH]c3ccccc23)NC(=O)[C@H](Cc2ccc(O)cc2)NC(=O)[C@H](CCC(=O)O)NC1=O)[C@@H](C)O (stereo not given in full)

- Kd [4]: 15.1 nM
- IC50 [5]: 2.8 nM
SMILES: CC(=O)N[C@@H](CCCCN)C(=O)NCCCCCC(=O)N[C@H](C(=O)N[C@@H](CO)C(=O)N[C@@H](Cc1ccccc1)C(=O)N[C@]1(C)CCCCCC/C=C/CCC[C@@](C)(C(=O)N[C@@H](CCC(=O)O)C(=O)N[C@@H](CC(N)=O)C(=O)N[C@@H](Cc2ccccc2)C(N)=O)NC(=O)[C@H](CC(C)C)NC(=O)[C@H](CC(C)C)NC(=O)[C@H](C)NC(=O)[C@H](Cc2c[nH]c3ccccc23)NC(=O)[C@H](Cc2ccc(O)cc2)NC(=O)[C@H](CCC(=O)O)NC1=O)[C@@H](C)O
